# Test results reported in ChEMBL document CHEMBL4118244, “Design, synthesis and biological evaluation of benzofuran appended benzothiazepine derivatives as inhibitors of butyrylcholinesterase and antimicrobial agents” (Bioorg Med Chem, 2018).
# pIC50: −log10 of the molar value. Activity calls are given as the source filed them. The rule behind the calls is not given here.
# Columns and labels:
# Cholinesterase = Cholinesterase (Equus caballus, UniProt P81908); assay: Inhibition of equine serum BChE using butyrylthiocholine iodide as substrate pretreated for 15 mins followed by substrate addition measured for 6 mins by Ellman's method; settings: for pIC50: read-out: IC50
# Cholinesterase, sequence (P81908 whole entry): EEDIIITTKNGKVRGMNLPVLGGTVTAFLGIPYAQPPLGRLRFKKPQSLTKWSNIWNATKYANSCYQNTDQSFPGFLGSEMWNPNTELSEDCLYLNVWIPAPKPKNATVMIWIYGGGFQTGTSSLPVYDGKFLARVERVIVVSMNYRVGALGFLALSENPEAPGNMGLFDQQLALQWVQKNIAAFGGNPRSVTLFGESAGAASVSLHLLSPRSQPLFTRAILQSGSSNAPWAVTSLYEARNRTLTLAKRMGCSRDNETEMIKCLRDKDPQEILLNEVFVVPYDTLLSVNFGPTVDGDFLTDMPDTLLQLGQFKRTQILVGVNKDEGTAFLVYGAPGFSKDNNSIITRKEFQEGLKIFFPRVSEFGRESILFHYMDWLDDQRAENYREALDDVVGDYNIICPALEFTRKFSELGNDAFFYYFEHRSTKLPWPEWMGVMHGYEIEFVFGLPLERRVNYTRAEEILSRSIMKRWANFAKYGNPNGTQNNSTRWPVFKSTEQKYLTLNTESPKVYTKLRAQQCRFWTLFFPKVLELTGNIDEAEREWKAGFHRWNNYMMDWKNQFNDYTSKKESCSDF
# In short: (§1)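 Ellman spectrophotometric assay in 0.1 M phosphate buffer pH 8.0 with DTNB, 25 °C. AChE (electric eel, Type V-S) or BChE was preincubated 15 min with compound before adding acetylthiocholine iodide or butyrylthiocholine iodide, respectively. Absorbance change at 412 nm was read for 6 min. Five concentrations were tested in triplicate, corrected by a nonenzymatic blank, with a no-inhibitor reference.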
# [1] = biological target: Acetylcholinesterase (Electrophorus electricus) (UniProt O42275); assay: Inhibition of electric eel AChE using acetylthiocholine iodide as substrate pretreated for 15 mins followed by substrate addition measured for 6 mins by Ellman's method; in short: as §1
# Acetylcholinesterase (Electrophorus electricus), sequence (O42275 24-633 limits assumed): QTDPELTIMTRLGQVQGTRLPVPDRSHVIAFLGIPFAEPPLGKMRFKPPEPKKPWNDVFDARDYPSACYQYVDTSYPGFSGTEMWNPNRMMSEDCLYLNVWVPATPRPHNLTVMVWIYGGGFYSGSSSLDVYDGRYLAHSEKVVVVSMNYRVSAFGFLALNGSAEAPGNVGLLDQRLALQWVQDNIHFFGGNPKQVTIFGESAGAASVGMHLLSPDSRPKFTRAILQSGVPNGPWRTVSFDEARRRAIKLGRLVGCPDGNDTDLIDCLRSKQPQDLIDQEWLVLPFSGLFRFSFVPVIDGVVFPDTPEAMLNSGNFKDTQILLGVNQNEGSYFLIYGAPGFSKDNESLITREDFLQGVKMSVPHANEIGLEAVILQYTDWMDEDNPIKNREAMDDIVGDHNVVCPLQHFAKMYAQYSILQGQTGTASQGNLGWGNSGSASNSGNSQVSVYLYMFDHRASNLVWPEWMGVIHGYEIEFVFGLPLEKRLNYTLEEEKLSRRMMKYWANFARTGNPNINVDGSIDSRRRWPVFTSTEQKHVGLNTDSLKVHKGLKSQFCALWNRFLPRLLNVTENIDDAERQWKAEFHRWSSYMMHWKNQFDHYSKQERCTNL
# Escherichia coli [2] = assay: Antibacterial activity against Escherichia coli ATCC 10536; assay type: functional
# Candida albicans [3] = assay: Antifungal activity against Candida albicans ATCC 10231 assessed as diameter of inhibition zone at 200 ug per disc after 48 hrs by agar disc diffusion method; assay type: functional; settings: ATCC 10231, 48 h, read-out: DIZ
# In short: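 Yeast tested by agar disc diffusion. Compounds at 20 mg mL⁻¹ in DMSO, filter-sterilised. 6 mm discs carried 10 µl (200 µg per disc), with DMSO discs as negative control. Incubation 48 h at 30 °C. Zone diameter was averaged over 3 repeats (±1 mm).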
# Bacillus spizizenii [4] = assay: Antibacterial activity against Bacillus subtilis ATCC 6633 assessed as diameter of inhibition zone at 200 ug per disc after 24 hrs by agar disc diffusion method; assay type: functional; settings: ATCC 6633, 24 h, read-out: DIZ
# In short: (§2)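 Agar disc diffusion. Compounds at 20 mg mL⁻¹ in DMSO, filter-sterilised. 100 µL of 10⁸ CFU mL⁻¹ bacteria spread on nutrient agar. 6 mm discs carried 10 µl (200 µg per disc), with DMSO discs as negative control. Incubation 24 h at 37 °C. Read-out is inhibition zone diameter, mean of 3 repeats (±1 mm).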
# Shigella dysenteriae [5] = assay: Antibacterial activity against Shigella dysenteriae PTCC 1188 assessed as diameter of inhibition zone at 200 ug per disc after 24 hrs by agar disc diffusion method; assay type: functional; settings: PTCC 1188, 24 h, read-out: DIZ; in short: as §2
# Aspergillus niger [6] = assay: Antifungal activity against Aspergillus niger ATCC 16404; assay type: functional
# Aspergillus brasiliensis [7] = assay: Antifungal activity against Aspergillus brasiliensis PTCC 5011; assay type: functional
# Pseudomonas aeruginosa [8] = assay: Antibacterial activity against Pseudomonas aeruginosa ATCC 27853 assessed as diameter of inhibition zone at 200 ug per disc after 24 hrs by agar disc diffusion method; assay type: functional; settings: ATCC 27853, 24 h, read-out: DIZ; in short: as §2
# Bacillus spizizenii [9] = assay: Antibacterial activity against Bacillus subtilis ATCC 6633; assay type: functional
# Shigella dysenteriae [10] = assay: Antibacterial activity against Shigella dysenteriae PTCC 1188; assay type: functional
# Staphylococcus aureus [11] = assay: Antibacterial activity against Staphylococcus aureus ATCC 29737; assay type: functional
# Klebsiella pneumoniae [12] = assay: Antibacterial activity against Klebsiella pneumoniae ATCC 10031; assay type: functional
# Candida albicans [13] = assay: Antifungal activity against Candida albicans ATCC 10231; assay type: functional
# Staphylococcus aureus [14] = assay: Antibacterial activity against Staphylococcus aureus ATCC 29737 assessed as diameter of inhibition zone at 200 ug per disc after 24 hrs by agar disc diffusion method; assay type: functional; settings: ATCC 29737, 24 h, read-out: DIZ; in short: as §2
# Aspergillus niger [15] = assay: Antifungal activity against Aspergillus niger ATCC 16404 assessed as diameter of inhibition zone at 200 ug per disc after 72 hrs by agar disc diffusion method; assay type: functional; settings: for zone of inhibition at 200 µg/disc: ATCC 16404, 72 h, read-out: DIZ
# In short: (§3)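 Agar disc diffusion against mold. Compounds at 20 mg mL⁻¹ in DMSO, filter-sterilised. 6 mm discs carried 10 µl (200 µg per disc), with DMSO discs as negative control. Incubation 72 h at 30 °C. Read-out is growth inhibition zone diameter, mean of 3 repeats (±1 mm).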
# [16] = tested on: Staphylococcus epidermidis; assay: Antibacterial activity against Staphylococcus epidermidis ATCC 12228; assay type: functional
# Proteus vulgaris [17] = assay: Antibacterial activity against Proteus vulgaris PTCC 1182; assay type: functional
# Proteus vulgaris [18] = assay: Antibacterial activity against Proteus vulgaris PTCC 1182 assessed as diameter of inhibition zone at 200 ug per disc after 24 hrs by agar disc diffusion method; assay type: functional; settings: PTCC 1182, 24 h, read-out: DIZ; in short: as §2
# Escherichia coli [19] = assay: Antibacterial activity against Escherichia coli ATCC 10536 assessed as diameter of inhibition zone at 200 ug per disc after 24 hrs by agar disc diffusion method; assay type: functional; settings: ATCC 10536, 24 h, read-out: DIZ; in short: as §2
# Salmonella paratyphi [20] = assay: Antibacterial activity against Salmonella paratyphi A serotype ATCC 5702; assay type: functional, Salmonella enterica subsp. enterica serovar Paratyphi A
# Salmonella paratyphi [21] = assay: Antibacterial activity against Salmonella paratyphi A serotype ATCC 5702 assessed as diameter of inhibition zone at 200 ug per disc after 24 hrs by agar disc diffusion method; assay type: functional, Salmonella enterica subsp. enterica serovar Paratyphi A; settings: Salmonella enterica, ATCC 5702, 24 h; read-out: DIZ; in short: as §2
# Aspergillus brasiliensis [22] = assay: Antifungal activity against Aspergillus brasiliensis PTCC 5011 assessed as diameter of inhibition zone at 200 ug per disc after 72 hrs by agar disc diffusion method; assay type: functional; settings: for zone of inhibition at 200 µg/disc: PTCC 5011, 72 h, read-out: DIZ; in short: as §3
# Pseudomonas aeruginosa [23] = assay: Antibacterial activity against Pseudomonas aeruginosa ATCC 27853; assay type: functional
# Klebsiella pneumoniae [24] = assay: Antibacterial activity against Klebsiella pneumoniae ATCC 10031 assessed as diameter of inhibition zone at 200 ug per disc after 24 hrs by agar disc diffusion method; assay type: functional; settings: ATCC 10031, 24 h, read-out: DIZ; in short: as §2
# [25] = tested on: Staphylococcus epidermidis; assay: Antibacterial activity against Staphylococcus epidermidis ATCC 12228 assessed as diameter of inhibition zone at 200 ug per disc after 24 hrs by agar disc diffusion method; assay type: functional; settings: ATCC 12228, 24 h, read-out: DIZ; in short: as §2
compound,measurement,setting,value
COc1ccc(C2CC(c3cc4cc(Br)ccc4o3)=Nc3ccccc3S2)cc1 (configuration not stated),pIC50,Cholinesterase,6.00
same,inhibition,[1],inactive
Oc1ccc(C2CC(c3cc4cc(Br)ccc4o3)=Nc3ccccc3S2)cc1 (configuration not stated),pIC50,Cholinesterase,5.19
same,inhibition,[1],inactive
Fc1ccccc1C1CC(c2cc3cc(Br)ccc3o2)=Nc2ccccc2S1 (configuration not stated),MIC,Escherichia coli [2],inactive
same,zone of inhibition at 200 µg/disc,Candida albicans [3],13 mm
same,zone of inhibition at 200 µg/disc,Bacillus spizizenii [4],< 6 mm
same,zone of inhibition at 200 µg/disc,Shigella dysenteriae [5],< 6 mm
same,MIC,Aspergillus niger [6],inactive
same,MIC,Aspergillus brasiliensis [7],inactive
same,zone of inhibition at 200 µg/disc,Pseudomonas aeruginosa [8],15 mm
same,MIC,Bacillus spizizenii [9],inactive
same,MIC,Shigella dysenteriae [10],inactive
same,MIC,Staphylococcus aureus [11],5 µg/mL
same,MIC,Klebsiella pneumoniae [12],inactive
same,MIC,Candida albicans [13],25 µg/mL
same,zone of inhibition at 200 µg/disc,Staphylococcus aureus [14],10 mm
same,zone of inhibition at 200 µg/disc,Aspergillus niger [15],< 6 mm
same,MIC,[16],5 µg/mL
same,MIC,Proteus vulgaris [17],inactive
same,zone of inhibition at 200 µg/disc,Proteus vulgaris [18],< 6 mm
same,pIC50,Cholinesterase,4.86
same,zone of inhibition at 200 µg/disc,Escherichia coli [19],< 6 mm
same,MIC,Salmonella paratyphi [20]; Salmonella enterica,50 µg/mL
same,zone of inhibition at 200 µg/disc,Salmonella paratyphi [21],11 mm
same,zone of inhibition at 200 µg/disc,Aspergillus brasiliensis [22],< 6 mm
same,MIC,Pseudomonas aeruginosa [23],50 µg/mL
same,zone of inhibition at 200 µg/disc,Klebsiella pneumoniae [24],< 6 mm
same,inhibition,[1],inactive
same,zone of inhibition at 200 µg/disc,[25],9 mm
NYSTATIN,MIC,Aspergillus niger [6],0.25 µg/mL
same,MIC,Aspergillus brasiliensis [7],0.5 µg/mL
same,MIC,Candida albicans [13],0.125 µg/mL
same,inhibition zone (IZ),Aspergillus niger [15],27 mm
same,inhibition zone (IZ),Aspergillus brasiliensis [22],23 mm
Brc1ccc2oc(C3=Nc4ccccc4SC(c4c[nH]c5ccccc45)C3)cc2c1 (configuration not stated),pIC50,Cholinesterase,4.55
same,inhibition,[1],inactive
COc1ccccc1C1CC(c2cc3ccccc3o2)=Nc2ccccc2S1 (configuration not stated),pIC50,Cholinesterase,5.32
same,inhibition,[1],inactive
Brc1ccc2oc(C3=Nc4ccccc4SC(c4ccccc4)C3)cc2c1 (configuration not stated),pIC50,Cholinesterase,5.07
same,inhibition,[1],inactive
O=[N+]([O-])c1ccc2oc(C3=Nc4ccccc4SC(c4ccccc4)C3)cc2c1 (configuration not stated),IC50,Cholinesterase,Not Active
same,inhibition,[1],inactive
O=[N+]([O-])c1ccc2oc(C3=Nc4ccccc4SC(c4cccc5ccccc45)C3)cc2c1 (configuration not stated),MIC,Escherichia coli [2],inactive
same,zone of inhibition at 200 µg/disc,Candida albicans [3],13 mm
same,zone of inhibition at 200 µg/disc,Bacillus spizizenii [4],15 mm
same,zone of inhibition at 200 µg/disc,Shigella dysenteriae [5],< 6 mm
same,MIC,Aspergillus niger [6],inactive
same,MIC,Aspergillus brasiliensis [7],inactive
same,zone of inhibition at 200 µg/disc,Pseudomonas aeruginosa [8],< 6 mm
same,MIC,Bacillus spizizenii [9],0.125 µg/mL
same,MIC,Shigella dysenteriae [10],inactive
same,MIC,Staphylococcus aureus [11],0.25 µg/mL
same,MIC,Klebsiella pneumoniae [12],50 µg/mL
same,MIC,Candida albicans [13],2.5 µg/mL
same,zone of inhibition at 200 µg/disc,Staphylococcus aureus [14],20 mm
same,zone of inhibition at 200 µg/disc,Aspergillus niger [15],< 6 mm
same,MIC,[16],0.25 µg/mL
same,MIC,Proteus vulgaris [17],inactive
same,zone of inhibition at 200 µg/disc,Proteus vulgaris [18],< 6 mm
same,pIC50,Cholinesterase,4.26
same,zone of inhibition at 200 µg/disc,Escherichia coli [19],< 6 mm
same,MIC,Salmonella paratyphi [20]; Salmonella enterica,50 µg/mL
same,zone of inhibition at 200 µg/disc,Salmonella paratyphi [21],11 mm
same,zone of inhibition at 200 µg/disc,Aspergillus brasiliensis [22],< 6 mm
same,MIC,Pseudomonas aeruginosa [23],inactive
same,zone of inhibition at 200 µg/disc,Klebsiella pneumoniae [24],11 mm
same,inhibition,[1],inactive
same,zone of inhibition at 200 µg/disc,[25],30 mm
O=[N+]([O-])c1ccc2oc(C3=Nc4ccccc4SC(c4ccccc4F)C3)cc2c1 (configuration not stated),MIC,Escherichia coli [2],50 µg/mL
same,zone of inhibition at 200 µg/disc,Candida albicans [3],19 mm
same,zone of inhibition at 200 µg/disc,Bacillus spizizenii [4],< 6 mm
same,zone of inhibition at 200 µg/disc,Shigella dysenteriae [5],< 6 mm
same,MIC,Aspergillus niger [6],inactive
same,MIC,Aspergillus brasiliensis [7],inactive
same,zone of inhibition at 200 µg/disc,Pseudomonas aeruginosa [8],< 6 mm
same,MIC,Bacillus spizizenii [9],inactive
same,MIC,Shigella dysenteriae [10],inactive
same,MIC,Staphylococcus aureus [11],2.5 µg/mL
same,MIC,Klebsiella pneumoniae [12],inactive
same,MIC,Candida albicans [13],0.125 µg/mL
same,zone of inhibition at 200 µg/disc,Staphylococcus aureus [14],17 mm
same,zone of inhibition at 200 µg/disc,Aspergillus niger [15],< 6 mm
same,MIC,[16],5 µg/mL
same,MIC,Proteus vulgaris [17],0.125 µg/mL
same,zone of inhibition at 200 µg/disc,Proteus vulgaris [18],23 mm
same,pIC50,Cholinesterase,4.66
same,zone of inhibition at 200 µg/disc,Escherichia coli [19],12 mm
same,MIC,Salmonella paratyphi [20]; Salmonella enterica subsp. enterica serovar Paratyphi A,inactive
same,zone of inhibition at 200 µg/disc,Salmonella paratyphi [21],< 6 mm
same,zone of inhibition at 200 µg/disc,Aspergillus brasiliensis [22],< 6 mm
same,MIC,Pseudomonas aeruginosa [23],inactive
same,zone of inhibition at 200 µg/disc,Klebsiella pneumoniae [24],< 6 mm
same,inhibition,[1],inactive
same,zone of inhibition at 200 µg/disc,[25],10 mm
c1ccc2c(c1)N=C(c1cc3ccccc3o1)CC(c1c[nH]c3ccccc13)S2 (configuration not stated),pIC50,Cholinesterase,4.22
same,inhibition,[1],inactive
